Compound activity deposited in PubChem BioAssay by several laboratories.
Sampled rows, rich in hits. Any-hit rate of the full collection: about 4%.
TAAR1 antagonist – antagonists of human TAAR1. Q96RJ0. CHO RD-HGA16 TAAR1, Fluo-8 calcium fluorescence, antagonist. inhibition, % at 3 µM. 360,000 compounds, 1.5% hits;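 active = inhibition above a per-plate cutoff, the mean inhibition of test compounds on that plate plus 3 SD, cut at about 49% in these data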
Target sequence (Q96RJ0 whole entry, looked up): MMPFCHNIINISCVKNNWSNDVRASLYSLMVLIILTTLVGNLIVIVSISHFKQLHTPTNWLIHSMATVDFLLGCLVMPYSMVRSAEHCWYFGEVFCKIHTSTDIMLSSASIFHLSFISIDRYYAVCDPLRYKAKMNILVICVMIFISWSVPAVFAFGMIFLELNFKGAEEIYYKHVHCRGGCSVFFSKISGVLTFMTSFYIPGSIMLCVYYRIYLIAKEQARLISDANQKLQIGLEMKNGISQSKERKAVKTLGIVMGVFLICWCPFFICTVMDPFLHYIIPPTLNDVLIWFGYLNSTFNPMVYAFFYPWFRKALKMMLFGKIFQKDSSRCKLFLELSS
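Material: RD-HGA16 CHO cells with stable hTAAR1 and Gα16; Dosing: single nominal final test compound concentration of 3 µM; Schedule: seeding 17-24 h prior, 75-min 37 °C, 30-min RT dye loading; Detection: kinetic Fluo-8 calcium fluorescence measurement; Measure: % inhibition from peak post-agonist over basal fluorescence ratio; Benchmarks: vehicle and agonist controls.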
MPTP inh – inhibitors of mitochondrial permeability transition pore. 360,000 compounds, 1.4% hits. inhibition, % at 10 µM. isolated mouse mitochondria, Ca2+ swelling absorbance, 30 min;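 active = inhibition of 50% or more, scaled per plate between neutral and stimulator controls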
GPR7 antag – antagonists of human GPR7 (neuropeptides B/W receptor 1) | GPR7-expressing cells, fluorescence antagonist assay | inhibition, % at 4.4 µM | 290,000 compounds, 1.1% hits | AID 1861; in the data active = inhibition above about 16%, passing the limit was not always enough;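 note: cells stimulated with the agonist NPW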
Target sequence (P48145 whole entry, looked up): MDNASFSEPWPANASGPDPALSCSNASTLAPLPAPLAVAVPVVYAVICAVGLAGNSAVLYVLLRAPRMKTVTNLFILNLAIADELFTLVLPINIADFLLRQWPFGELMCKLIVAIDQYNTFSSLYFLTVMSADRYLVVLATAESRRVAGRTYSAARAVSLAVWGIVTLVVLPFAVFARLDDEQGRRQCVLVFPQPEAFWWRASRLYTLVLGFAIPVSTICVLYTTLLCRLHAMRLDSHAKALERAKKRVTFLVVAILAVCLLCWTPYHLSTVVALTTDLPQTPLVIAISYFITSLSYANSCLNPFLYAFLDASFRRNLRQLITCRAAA
DAGLB inhibitor – blocks human DAGLB lipase activity. Q8NCG7. HEK293T DAGLB membrane lysate, EnzChek fluorogenic substrate. inhibition, % at 5.17 µM. 340,000 compounds, 0.059% hits; in the data active = inhibition above about 34%
TAAR1 agonist – human TAAR1 agonism; CHO RD-HGA16 TAAR1, Fluo-8 calcium fluorescence; vehicle wells 0%, saturating PEA agonist 100%; 360,000 compounds, 0.99% hits; activation, % at 3 µM; Q96RJ0;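 active = activation above the mean activation of all test compounds in the run plus 3 SD, cut at about 38% in these data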
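test system = CHO RD-HGA16 cells carrying human TAAR1 plus Gα16 | schedule = 17-24 h seeding, 75 min 37 °C dye, 30 min RT | compound dosing = 3 µM single concentration | control set = DMSO and PEA EC100 | replicates = n 1 | signal = Fluo-8 fluorescence, 5 s baseline then 140 s kinetic read | measure = percent activation vs PEA EC100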
Rh123 counter – membrane potential counter-screen of mitochondrial pore inhibitors; inhibition, % at 10 µM; shares compounds with MPTP inh; AID 624504; 5,000 compounds, 78% hits; isolated mitochondria, Rhodamine 123 fluorescence; in the data active = inhibition above about 22%
MPTP swell DR – dose response confirmation of mitochondrial permeability transition pore inhibitors; shares compounds with MPTP inh; isolated mitochondria swelling, absorbance; IC50, µM; 780 compounds, 58% hits; in the data active = IC50 below about 20 µM
MPTP counter DR – counter-screen for mitochondrial permeability transition pore inhibitors, dose response. shares compounds with MPTP inh. 780 compounds, 49% hits. IC50, µM. isolated mitochondria counterscreen, fluorescence read-out; in the data active = IC50 below about 80 µM
Large screens that a line does not name were inactive (follow-up assays come after a bar, where shown).

CCCc1cc(=O)oc2cc(OCC(=O)NCCN3CCOCC3)c(Cl)cc12	none (no result: GPR7 antag)
CN(NC(=O)Nc1ccc(Cl)cc1)c1ncc(C(F)(F)F)cc1Cl	MPTP inh 87.8 | Rh123 counter 91.3
CN(C)CC1CCCCC1OC(=O)c1ccc(Cl)cc1 (stereo unspecified)	none
CN(C)CCCN(C(=O)COc1ccc(Cl)cc1)c1nc2cc3c(cc2s1)OCCO3	MPTP inh 87 (no result: GPR7 antag) | Rh123 counter inactive | MPTP swell DR 4.3 | MPTP counter DR 74
CC(C)N(C)c1ncnc2c1ncn2[C@H]1CN(Cc2ccc(-c3ccccc3)cc2)C[C@@H](CO)O1	none (no result: GPR7 antag, DAGLB inhibitor)
Cc1ccccc1CN1CCN(CC(=O)NCCCN2CCN(c3ccc(F)cc3)CC2)C1=O	MPTP inh 56 | Rh123 counter inactive
Cc1ccc(NC(=S)NCc2ccccc2)cc1S(=O)(=O)N1CCCCC1	MPTP inh 75 | Rh123 counter 75
N#C/C(=C(/O)c1cc2ccccc2o1)c1nc2ccccc2s1	MPTP inh 98 | Rh123 counter 78
COc1ccc(CNC(=O)c2c(N)[nH]c(C(=O)c3ccccc3)c2-c2ccc3ccccc3c2)cc1OC	none (no result: MPTP inh, GPR7 antag, DAGLB inhibitor)
CCSc1nsc(NC(=O)Nc2ccccc2F)n1	MPTP inh 66 | Rh123 counter 87
CC(C)c1cccc(-c2csc(C(C)(O)c3ccc(F)c(F)c3)n2)c1 (stereo unspecified)	none (no result: GPR7 antag, DAGLB inhibitor)
Cc1cc(C)nc(/N=C(\N)Nc2ccc(S(N)(=O)=O)cc2)n1	none
CCCC(C(=O)Nc1cc(S(=O)(=O)N2CCOCC2)ccc1OC)c1ccccc1 (stereo unspecified)	none
CCCCC#Cc1ccccc1COC[B-](F)(F)F	none (no result: MPTP inh, GPR7 antag, DAGLB inhibitor)
COc1ccc(CN2C(=O)CS/C2=N/N=C/c2ccccc2)cc1	MPTP inh 67 (no result: DAGLB inhibitor) | Rh123 counter 65
CC1=C(C(=O)Nc2ccc([N+](=O)[O-])cc2)C(c2cccc(C(F)(F)F)c2)NC(=S)N1c1ccccc1 (stereo unspecified)	MPTP inh 75.4 | Rh123 counter 89.5
Oc1ccc(Cl)cc1CNc1ccc(Br)cn1	MPTP inh 57.9 | Rh123 counter 61.7
CC(=O)C1=C(C)N(Cc2ccc(Br)cc2)C(=S)NC1c1cccc(Br)c1 (stereo unspecified)	none (no result: MPTP inh, GPR7 antag, DAGLB inhibitor)
Cc1oc(S(=O)(=O)N2CCCCC2)cc1NC(=O)Nc1ccc(F)cc1	MPTP inh 77 | Rh123 counter 87
CCOC(=O)C1(Cc2ccccc2C)CCCN(C(=O)c2ccccn2)C1 (stereo unspecified)	none
O=C(Cn1ccc(=O)[nH]c1=O)c1ccc([N+](=O)[O-])o1	none (no result: GPR7 antag)
COc1ccccc1OCCCCN1CCN(C(c2ccccc2)c2ccccc2)CC1	MPTP inh 82 | Rh123 counter inactive | MPTP swell DR inactive | MPTP counter DR 65
O=[N+]([O-])c1ccc(O)c(Nc2ncnc3ccc(Br)cc23)c1	MPTP inh 102.5 | Rh123 counter 85.1
N#C/C(=C(/O)C(Cl)c1ccccc1)c1nc2ccccc2s1 (stereo unspecified)	MPTP inh 55 | Rh123 counter 74
CC(C)CCOc1cccc(OCC(=O)Nc2ccncc2)c1	MPTP inh 106.8 | Rh123 counter 100.5
COc1cccc(C=NNc2nc3ccccc3s2)c1OC	none (no result: GPR7 antag)
N/C(=N\OC(=O)Nc1ccc(Cl)cc1)c1ncc(C(F)(F)F)cc1Cl	MPTP inh 56.1 | Rh123 counter 112.7
O=C(Nc1cccc(C(F)(F)F)c1)c1cccc2c(-c3cccnc3)coc12	none (no result: TAAR1 antagonist, GPR7 antag, DAGLB inhibitor, TAAR1 agonist)
COc1ccc(C2NC(=S)N(c3ccccc3)C(C)=C2C(=O)Nc2ccccc2)cc1 (stereo unspecified)	none
CCCCC/C=N/NC(=O)c1[nH]c2ccc([N+](=O)[O-])cc2c1C	MPTP inh 76.2 | Rh123 counter 72.7
CN1CCc2c(C#N)c(N3CCCCC3)nc(NCc3ccccc3)c2C1	none
CCc1nc2ccc(C(=O)NCCOc3ccc(OC)cc3)cn2c1N(C=O)Cc1ccc(OC)cc1	none (no result: GPR7 antag, DAGLB inhibitor)
COc1cc(NC(=O)[C@H]2O[C@@H](n3ccc(N)nc3=O)[C@H](O)[C@@H]2O)cc(OC)c1OC	none (no result: GPR7 antag, DAGLB inhibitor)
N#C/C(=C/c1cn(-c2ccccc2)nc1-c1cccc(OCc2ccc(F)cc2)c1)C(=O)NCCCn1ccnc1	MPTP inh 54.1 | Rh123 counter inactive | MPTP swell DR inactive | MPTP counter DR inactive
COc1ccc2[nH]c3c(N4CCc5ccccc5C4)ncnc3c2c1	MPTP inh 81.1 | Rh123 counter 69.6
Cc1c(O)ccc(/C(Cc2ccc3ccccc3n2)=N\O)c1O	MPTP inh 72.9 | Rh123 counter 34.5
CC(C)(C)c1cc(C(=O)NNC(=O)Nc2cccc(Cl)c2)n(Cc2ccccc2)n1	MPTP inh 71.2 | Rh123 counter 79.0
CC(C)NC(=O)C1(C)CCN1CCC(=O)c1ccccc1 (stereo unspecified)	none (no result: GPR7 antag, DAGLB inhibitor)
Fc1ccccc1C1c2cccn2CCN1C(=S)Nc1ccc(Br)cc1 (stereo unspecified)	MPTP inh 101 | Rh123 counter 92
C[C@@H]1CN([C@H](C)CO)C(=O)c2cc(C#CC3CC3)cnc2O[C@H]1CN(C)S(C)(=O)=O	none (no result: GPR7 antag)
COC(=O)C1=C(C)N(C)C(=NCC2CC2)NC1c1cccc(Cl)c1 (stereo unspecified)	none (no result: MPTP inh, GPR7 antag, DAGLB inhibitor)
N#C/C(=C(/O)c1cccc(F)c1)c1nc2ccccc2s1	MPTP inh 87 | Rh123 counter 86
CC1(C(=O)NS(=O)(=O)Cc2ccccc2C(F)(F)F)CCN1C(=O)Cc1ccsc1 (stereo unspecified)	none (no result: GPR7 antag, DAGLB inhibitor)
CC(=O)NCCC(=O)Nc1ncc(S(=O)(=O)c2ccc([N+](=O)[O-])cc2)s1	none (no result: GPR7 antag)
CN1C(C(=O)Nc2ccc(OC(F)(F)F)cc2)=CC(c2ccc3c(c2)OCO3)=NS1(=O)=O	MPTP inh 90 | Rh123 counter 78
CCCn1c(SCC(=O)Nc2nnc(C(C)C)s2)nc2c1c(=O)n(C)c(=O)n2C	none
CN(Cc1ccccc1)CC(O)COc1ccc(CNCc2ccc(Cl)s2)cc1 (stereo unspecified)	MPTP inh 91.3 | Rh123 counter inactive | MPTP swell DR 7.97 | MPTP counter DR 35.9
CC(CNC(=S)Nc1cc(F)cc(F)c1)CSc1ccc(Cl)cc1 (stereo unspecified)	MPTP inh 97.1 | Rh123 counter 88.8
Cc1ccc2c(c1)nnn2C1CCN(S(=O)(=O)c2cccc(S(=O)(=O)N(C)C)c2)CC1	TAAR1 antagonist 56, MPTP inh 88 | Rh123 counter 87
N#Cc1cc2cc(Cl)ccc2[nH]c1=O	none (no result: GPR7 antag, DAGLB inhibitor)
